According to ChEMBL document CHEMBL1148541, “Biological evaluation of 1-alkyl-3-phenylthioureas as orally active HDL-elevating agents” (Bioorg Med Chem Lett, 2006):

Key:
Rattus norvegicus [1] = assay: Increase of total cholesterol level in cholesterol-fed male rats at 55 mg/kg/day relative to control; format: functional
In short: (§1)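 Dietary (ad libitum) dosing of groups of six male Sprague–Dawley rats on a cholesterol diet for 8 days. Serum total cholesterol was quantitated enzymatically by a colorimetric method and expressed as % change relative to untreated controls, with significance at p < 0.05.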

Rattus norvegicus [2] = assay: Weight gain in cholesterol-fed male rats at 55 mg/kg/day relative to control; format: functional
In short: (§2)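 Groups of six male Sprague–Dawley rats on a cholesterol diet received the compound in the diet, ad libitum, over 8 days. Body weight gain is reported as % change relative to untreated controls.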

Rattus norvegicus [3] = assay: Increase of HDL level in cholesterol-fed male rats by FPLC method at 55 mg/kg/day relative to control; format: functional
In short: (§3)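 Groups of six male Sprague–Dawley rats on a cholesterol diet received drug in the diet, ad libitum, for 8 days. Serum lipoproteins separated by FPLC, adapted for robotic automation, and cholesterol quantitated enzymatically by colorimetry. HDL given as % change versus untreated controls, with significance set at p < 0.05.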

Rattus norvegicus [4] = assay: Increase of HDL level in cholesterol-fed male rats by ultracentrifugation method at 55 mg/kg/day relative to control; format: functional
In short: (§4)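 Cholesterol-fed male Sprague–Dawley rats, six per group, given drug in the diet ad libitum for 8 days. Serum lipoproteins separated by classical ultracentrifugation and HDL cholesterol measured by an enzymatic colorimetric method. Expressed as % change versus untreated controls, with significance set at p < 0.05.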

Rattus norvegicus [5] = assay: Triglyceride level in cholesterol-fed male rats at 55 mg/kg/day relative to control; format: functional
In short: (§5)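 Male Sprague–Dawley rats on a cholesterol diet, in groups of six, received the compound in the diet ad libitum for 8 days. Serum triglycerides are expressed as % change relative to untreated controls, with significance at p < 0.05 versus controls.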

Rattus norvegicus [6] = assay: Increase of Apolipoprotein A-I level in cholesterol-fed male rats at 55 mg/kg/day relative to control; format: functional
In short: (§6)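 Drug mixed into diet, fed ad libitum for 8 days to groups of six male Sprague–Dawley rats on a cholesterol diet. Serum Apo A-I measured by SDS–polyacrylamide gel electrophoresis or by rat competition ELISA. Reported as % change versus untreated controls, with significance set at p < 0.05.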

Rattus norvegicus [7] = species on record: Rattus norvegicus; assay: Increase in liver enzyme Alanine aminotransferase; format: functional
Rattus norvegicus [8] = species on record: Rattus norvegicus; assay: Increase in liver enzyme Aspartate aminotransferase; format: functional; set-up: concentration or dose not given beside the values
Rattus norvegicus [9] = species on record: Rattus norvegicus; assay: Increase in liver enzyme Alkaline phosphatase; format: functional; set-up: concentration or dose not given beside the values
Rattus norvegicus [10] = assay: Increase of Apolipoprotein A-I level in cholesterol-fed male rats at 79 mg/kg/day relative to control; format: functional; in short: as §6
Rattus norvegicus [11] = assay: Increase of HDL level in cholesterol-fed male rats by ultracentrifugation method at 79 mg/kg/day relative to control; format: functional
In short: (§7)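 Compound given in the diet, ad libitum, to groups of six male Sprague–Dawley rats on a cholesterol diet for 8 days. Serum lipoproteins were separated by classical ultracentrifugation, and HDL cholesterol was quantitated by an enzymatic colorimetric method. Results are reported as % change relative to untreated controls, with significance at p < 0.05 versus controls.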

Rattus norvegicus [12] = assay: Weight gain in cholesterol-fed male rats at 79 mg/kg/day relative to control; format: functional; in short: as §2
Rattus norvegicus [13] = assay: Increase of total cholesterol level in cholesterol-fed male rats at 79 mg/kg/day relative to control; format: functional; in short: as §1
Rattus norvegicus [14] = assay: Increase of HDL level in cholesterol-fed male rats by FPLC method at 79 mg/kg/day relative to control; format: functional; in short: as §3
Hamster [15] = assay: Increase of HDL cholesterol in normal-fed hamster at 52 mg/kg/day; format: functional, Cricetulus griseus
Canis familiaris = assay: Increase of HDL cholesterol in normal-fed dog at 35 mg/kg/day; format: functional, Canis lupus familiaris
Rhesus monkey = assay: Increase of HDL cholesterol in chow-fed rhesus monkey at 12 mg/kg/day; format: functional, Macaca mulatta
Cynomolgus monkey = assay: Increase of HDL cholesterol in chow-fed cynomolgus monkey at 12 mg/kg/day; format: functional, Macaca fascicularis
Rattus norvegicus [16] = assay: Triglyceride level in cholesterol-fed male rats at 79 mg/kg/day relative to control; format: functional; in short: as §5
Rattus norvegicus [17] = assay: Increase of HDL cholesterol in normal-fed rat at 80 mg/kg/day; format: functional
Hamster [18] = assay: Increase of HDL cholesterol in chow-fed hamster at 64 mg/kg/day; format: functional, Cricetulus griseus
[19] = molecular target: T1, Peroxisome proliferator-activated receptor alpha (Rattus norvegicus, UniProt P37230); assay: Activity against PPAR-alpha
T1 sequence (P37230 whole entry): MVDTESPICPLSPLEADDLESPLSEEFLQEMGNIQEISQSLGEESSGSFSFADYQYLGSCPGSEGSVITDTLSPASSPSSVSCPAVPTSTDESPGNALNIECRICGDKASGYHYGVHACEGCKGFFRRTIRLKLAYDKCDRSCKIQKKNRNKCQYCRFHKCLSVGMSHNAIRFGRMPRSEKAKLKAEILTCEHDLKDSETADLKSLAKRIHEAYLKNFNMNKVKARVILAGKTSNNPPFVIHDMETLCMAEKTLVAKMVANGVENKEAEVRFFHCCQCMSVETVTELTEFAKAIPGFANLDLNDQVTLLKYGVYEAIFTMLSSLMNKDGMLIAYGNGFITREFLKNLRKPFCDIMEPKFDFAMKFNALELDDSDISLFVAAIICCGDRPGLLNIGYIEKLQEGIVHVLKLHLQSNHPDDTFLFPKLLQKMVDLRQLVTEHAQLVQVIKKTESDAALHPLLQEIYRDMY

[20] = molecular target: T2, Peroxisome proliferator-activated receptor delta (Homo sapiens, UniProt Q03181); assay: Activity against PPAR-delta
T2 sequence (Q03181 whole entry): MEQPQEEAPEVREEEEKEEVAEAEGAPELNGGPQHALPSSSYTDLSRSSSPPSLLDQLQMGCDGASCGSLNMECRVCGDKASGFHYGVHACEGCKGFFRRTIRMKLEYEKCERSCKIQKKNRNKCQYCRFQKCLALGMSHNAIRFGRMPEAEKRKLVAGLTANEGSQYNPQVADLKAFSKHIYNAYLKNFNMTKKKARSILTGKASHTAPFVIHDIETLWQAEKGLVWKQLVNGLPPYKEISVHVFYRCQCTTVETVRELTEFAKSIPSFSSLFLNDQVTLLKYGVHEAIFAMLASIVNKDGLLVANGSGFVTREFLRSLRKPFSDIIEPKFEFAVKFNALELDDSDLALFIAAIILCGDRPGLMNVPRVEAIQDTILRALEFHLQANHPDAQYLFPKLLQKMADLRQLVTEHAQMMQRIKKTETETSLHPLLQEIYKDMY

Rattus norvegicus [21] = assay: Increase of HDL level in cholesterol-fed male rats by ultracentrifugation method at 63 mg/kg/day relative to control; format: functional; in short: as §4
Rattus norvegicus [22] = assay: Weight gain in cholesterol-fed male rats at 63 mg/kg/day relative to control; format: functional; in short: as §2
Rattus norvegicus [23] = assay: Increase of total cholesterol level in cholesterol-fed male rats at 63 mg/kg/day relative to control; format: functional; in short: as §1
Rattus norvegicus [24] = assay: Increase of HDL level in cholesterol-fed male rats by FPLC method at 63 mg/kg/day relative to control; format: functional; in short: as §3
Rattus norvegicus [25] = assay: Increase of Apolipoprotein A-I level in cholesterol-fed male rats at 63 mg/kg/day relative to control; format: functional; in short: as §6
Rattus norvegicus [26] = assay: Triglyceride level in cholesterol-fed male rats at 63 mg/kg/day relative to control; format: functional; in short: as §5
Rattus norvegicus [27] = assay: Increase of Apolipoprotein A-I level in cholesterol-fed male rats at 62 mg/kg/day relative to control; format: functional; in short: as §6
Rattus norvegicus [28] = assay: Weight gain in cholesterol-fed male rats at 62 mg/kg/day relative to control; format: functional; in short: as §2
Rattus norvegicus [29] = assay: Increase of HDL level in cholesterol-fed male rats by ultracentrifugation method at 62 mg/kg/day relative to control; format: functional; in short: as §4
Rattus norvegicus [30] = assay: Increase of total cholesterol level in cholesterol-fed male rats at 62 mg/kg/day relative to control; format: functional; in short: as §1
Rattus norvegicus [31] = assay: Increase of HDL level in cholesterol-fed male rats by FPLC method at 62 mg/kg/day relative to control; format: functional; in short: as §3
Rattus norvegicus [32] = assay: Triglyceride level in cholesterol-fed male rats at 62 mg/kg/day relative to control; format: functional; in short: as §5
Rattus norvegicus [33] = assay: Increase of Apolipoprotein A-I level in cholesterol-fed male rats at 77 mg/kg/day relative to control; format: functional; in short: as §6
Rattus norvegicus [34] = assay: Increase of HDL level in cholesterol-fed male rats by ultracentrifugation method at 77 mg/kg/day relative to control; format: functional; in short: as §7
Rattus norvegicus [35] = assay: Increase of HDL level in cholesterol-fed male rats by FPLC method at 77 mg/kg/day relative to control; format: functional; in short: as §3
Rattus norvegicus [36] = assay: Weight gain in cholesterol-fed male rats at 77 mg/kg/day relative to control; format: functional; in short: as §2
Rattus norvegicus [37] = assay: Increase of total cholesterol level in cholesterol-fed male rats at 77 mg/kg/day relative to control; format: functional; in short: as §1
Rattus norvegicus [38] = assay: Triglyceride level in cholesterol-fed male rats at 77 mg/kg/day relative to control; format: functional; in short: as §5

Structure (SMILES): CCCC/N=C(\S)Nc1cc(Cl)ccc1C
- Activity (Rattus norvegicus [1]): 39%
- Activity (Rattus norvegicus [2]): -53%
- Activity (Rattus norvegicus [3]): 203%
- Activity (Rattus norvegicus [4]): 100%
- Activity (Rattus norvegicus [5]): -44%
- Activity (Rattus norvegicus [6]): 38%
- Activity (Rattus norvegicus [7]): 93%
- Activity (Rattus norvegicus [8]): 79%
- Activity (Rattus norvegicus [9]): 44%

Structure (SMILES): Cc1ccc(Cl)cc1N/C(S)=N/CC(C)C
- Activity (Rattus norvegicus [10]): 77%
- Activity (Rattus norvegicus [11]): 104%
- Activity (Rattus norvegicus [12]): -12%
- Activity (Rattus norvegicus [13]): -11%
- Activity (Rattus norvegicus [14]): 260%
- Activity (Hamster [15]): 44%
- Activity (Canis familiaris): 50%
- Activity (Rhesus monkey): 75%
- Activity (Cynomolgus monkey): 100%
- Activity (Rattus norvegicus [16]): -54%
- Activity (Rattus norvegicus [17]): 75%
- Activity (Hamster [18]): 15%
- EC50 [19]: > 100 µM
- EC50 [20]: > 100 µM

Structure (SMILES): CC[C@@H]1CCCCN1/C(S)=N/c1cc(Cl)ccc1C
- Activity (Rattus norvegicus [21]): 129%
- Activity (Rattus norvegicus [22]): -105%
- Activity (Rattus norvegicus [23]): 167%
- Activity (Rattus norvegicus [24]): 614%
- Activity (Rattus norvegicus [25]): 30%
- Activity (Rattus norvegicus [26]): -54%
- Activity (Rattus norvegicus [8]): 80%
- Activity (Rattus norvegicus [9]): 105%
- EC50 [19]: > 100 µM
- EC50 [20]: > 100 µM

Structure (SMILES): CC[C@H]1CCCCN1/C(S)=N/c1cc(Cl)ccc1C
- Activity (Rattus norvegicus [27]): 39%
- Activity (Rattus norvegicus [28]): -88%
- Activity (Rattus norvegicus [29]): 124%
- Activity (Rattus norvegicus [30]): 126%
- Activity (Rattus norvegicus [31]): 404%
- Activity (Rattus norvegicus [8]): 85%
- Activity (Rattus norvegicus [32]): -56%
- Activity (Rattus norvegicus [9]): 129%
- EC50 [19]: > 100 µM
- EC50 [20]: > 100 µM

Structure (SMILES): CCC/N=C(\S)Nc1cc(OC)ccc1OC
- Activity (Rattus norvegicus [10]): 19%
- Activity (Rattus norvegicus [11]): 108%
- Activity (Rattus norvegicus [12]): 14%
- Activity (Rattus norvegicus [13]): 60%
- Activity (Rattus norvegicus [14]): 97%
- Activity (Rattus norvegicus [16]): -23%

Structure (SMILES): Cc1ccc(Cl)cc1/N=C(\S)NCc1ccccc1
- Activity (Rattus norvegicus [33]): 27%
- Activity (Rattus norvegicus [34]): 135%
- Activity (Rattus norvegicus [35]): 136%
- Activity (Rattus norvegicus [36]): 41%
- Activity (Rattus norvegicus [37]): 97%
- Activity (Rattus norvegicus [38]): -21%
